Screening results from PubChem BioAssay.
Rows were chosen to be rich in hits. Some 0.55% of all compounds tested hit in one or more screens of this group.
zfTRPN1 agonist – zebrafish TRPN1 channel agonists, primary screen, cell-based, HEK293, calcium fluorescence; activation, % at 3 µM; HEK293 zebrafish TRPN1-YFP, Fluo-8 calcium fluorescence; 100% = response to 87 µM carbachol; AID 1424, 2008; transient receptor potential cation channel N1 (TRPN1/NompC), Danio rerio; 220,000 tested, 0.18% active;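 active = activation above its plate's cutoff, the mean activation of test wells on that plate plus 3 SD, cut at about 19% in these data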
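Material – zebrafish TRPN1-YFP in HEK293 cells · Doses – 3 µM single point · Schedule – dye 1 h 37 °C plus 30 min RT · Signal – Fluo-8 calcium fluorescence, excitation 470-495 nm, emission 515-575 nm · Read-out – % activation versus carbachol response · Control set – carbachol high, DMSO low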
V1aR counter – agonists of human V1a receptor, primary screen, counter-screen for OXTR agonist project, fluorescence, CHO-V1R cells; 320,000 tested, 0.25% active; activation, % at 3 µM; AID 2797, 2010; Vasopressin V1a receptor (Homo sapiens), P37288; Fluo-8 calcium fluorescence, agonist mode; 0% DMSO, 100% 3 nM vasopressin;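 active = activation above the mean activation of all tested compounds plus 3 SD, per screening run, cut at about 20% in these data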;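 note: signal is peak over basal fluorescence ratio across a 100 second FLIPR read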
Target sequence (P37288 whole entry, looked up): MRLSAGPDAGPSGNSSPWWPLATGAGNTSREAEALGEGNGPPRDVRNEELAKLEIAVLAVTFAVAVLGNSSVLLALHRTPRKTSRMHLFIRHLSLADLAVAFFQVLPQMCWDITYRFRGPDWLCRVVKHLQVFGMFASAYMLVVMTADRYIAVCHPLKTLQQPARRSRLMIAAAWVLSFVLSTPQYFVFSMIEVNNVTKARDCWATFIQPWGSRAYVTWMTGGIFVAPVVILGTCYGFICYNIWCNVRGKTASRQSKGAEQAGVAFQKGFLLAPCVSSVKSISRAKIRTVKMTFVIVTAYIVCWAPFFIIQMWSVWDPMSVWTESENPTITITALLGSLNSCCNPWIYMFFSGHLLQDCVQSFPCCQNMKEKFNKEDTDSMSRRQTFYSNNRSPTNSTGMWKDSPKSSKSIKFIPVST
OXTR ag – human OXTR agonists, primary screen, fluorescence, CHO-OTR cells, Fluo-8 calcium; Fluo-8 calcium fluorescence; normalized: DMSO 0%, oxytocin 100%; activation, % at 3 µM; 320,000 tested, 0.32% active;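 active = activation above the mean of all tested compounds plus 3 SD, cutoff set per screening run, cut at about 20% in these data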;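 note: peak over basal fluorescence ratio from a 100 s FLIPR kinetic read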
TRPML3 agonist – human TRPML3 channel agonists, primary screen, cell-based, HEK293 TRPML3-YFP, Fluo-8 calcium fluorescence, 3 µM | Mucolipin-3 (Homo sapiens), Q8TDD5 | 100% = the carbachol control signal | activation, % at 3 µM | 220,000 tested, 0.29% active | AID 1448, 2008;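 active = activation above its plate's cutoff, the mean activation of the plate's test wells plus 3 SD, cut at about 12% in these data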
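Test system – HEK293 line with stable expression of human TRPML3-YFP channel · Control set – carbachol 87 µM final as high control (100%), DMSO as low control (0%) · Signal – Fluo-8 calcium dye fluorescence, ex 470-495, em 515-575 nm · Incubation – 1-h 37 °C dye load, 5-s basal, 120-s post-compound reads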
OXTR potentiator – human OXTR potentiators, primary screen, fluorescence, CHO-OTR cells, Fluo-8 calcium; Oxytocin receptor (Homo sapiens), P30559; Fluo-8 calcium fluorescence, potentiator mode; 0% = oxytocin EC15, 100% = EC100; activation, % at 3 µM; 320,000 tested, 0.061% active; AID 2445, 2010;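 active = activation above that plate's cutoff, the mean activation of tested compounds plus 3 SD, cut at about 6.6% in these data, passing the limit was not always enough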
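Assay system: CHO-OTR cells, human receptor / Also added: oxytocin at about EC15, sub-maximal agonist stimulus / Dosing: single dose, 3.0 µM nominal final compound concentration / Incubation: 6 min pre-incubation, 100 s read / Technique: Fluo-8 calcium dye fluorescence / Read-out: % activation vs EC15 and EC100 oxytocin / Benchmarks: EC15 oxytocin low, 75 nM oxytocin high / Replicates: singlicate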
V1aR agonist cf – V1a receptor agonists, calcium signal, confirmation, Fluo-8 calcium fluorescence, CHO-V1R cells; activation, % at 3 µM; AID 434964, 2010; 180 tested, 20% active; shares compounds with V1aR counter; agonist;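 active = average activation exceeds primary screen hit cutoff, cut at about 21% in these data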;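 note: peak over basal fluorescence ratio during a 100 s FLIPR read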
OXTR counter – human OXTR agonists, counter-screen for V1R agonist project, fluorescence, CHO-OTR cells, triplicate; shares compounds with V1aR counter; Fluo-8 calcium fluorescence; activation, % at 3 µM; 180 tested, 10% active; AID 434969, 2010;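 active = mean activation over three repeats above the cutoff from the earlier oxytocin receptor agonist screen, cut at about 20% in these data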;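 note: peak over minimum fluorescence ratio within a 100 second FLIPR read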
Numbers stand for hits; i = inactive; nt = no result given.

SMILES	zfTRPN1 agonist	V1aR counter	OXTR ag	TRPML3 agonist	OXTR potentiator	V1aR agonist cf	OXTR counter
CC(C)C1CCC(C(=O)N[C@H](Cc2ccccc2)C(=O)O)CC1 (stereo partly specified)	i	i	i	i	i	nt	nt
COc1ccc(CCNCC(O)COc2ccc(OC)cc2C(C)(C)C)cc1 (stereo unspecified)	nt	24	i	nt	i	i	i
O=C(O)c1cccc(CSc2nc(-c3ccc(Cl)cc3)cc(C(F)(F)F)n2)c1	i	21	i	i	i	i	i
CCOc1cccc(-c2c(C(=O)N/N=C/c3cccs3)nnn2-c2nonc2N)c1	nt	24	i	nt	i	i	i
CCCCCCCCCCC[N+](C)(C)CC/C=C1/c2ccccc2Sc2ccc(Cl)cc21	nt	38	i	nt	i	i	i
COc1cccc(-c2c(C(=O)N/N=C(\C)c3ccc(Cl)s3)nnn2-c2nonc2N)c1	nt	25	i	nt	i	i	i
CCC(C)C(NC(=O)OCc1ccccc1)C(=O)NC(Cc1ccc(O)cc1)C(=O)OC (stereo unspecified)	i	27	i	i	i	i	i
CCCCCc1ccc(OCCCC[n+]2ccc(C)cc2)c(CCCCC)c1	i	22	i	i	i	i	i
COc1ccc(CN(C)C(=O)c2ccccc2OCc2c(C)noc2C)cc1OC	nt	i	i	nt	i	nt	nt
C=C(C)Cn1c(CN(C)Cc2ccccc2)nc2c1c(=O)n(C)c(=O)n2C	nt	i	i	nt	i	nt	nt
COc1ccc(CC(=O)Nc2ccc(NC(=O)c3ccccc3F)cc2)cc1	i	32	i	i	i	i	i
COc1ccc(/C=N/NC(=O)c2nnn(-c3nonc3N)c2-c2cccc(OC)c2)cc1	nt	26	i	nt	i	25	25
COc1ccccc1NS(=O)(=O)c1cccc(NC(=O)c2cncc(Br)c2)c1	nt	i	i	nt	i	nt	nt
COc1ccc(N2CCN(C(=O)c3ccc4c(=O)n(CCc5ccc(OC)c(OC)c5)c(=O)[nH]c4c3)CC2)cc1	i	i	i	i	i	nt	nt
COc1ccc(/C(C)=N/NC(=O)c2cccc(S(=O)(=O)N3CCCC3)c2)c(O)c1	nt	i	i	nt	i	nt	nt
CCOC(=O)c1c(C)nc(C)c(C(=O)OCC)c1-c1ccccc1	i	i	i	i	i	nt	nt
COc1ccccc1N1CCN(C2CCCN(C(=O)c3cc(C4CC4)on3)C2)CC1 (stereo unspecified)	nt	i	i	nt	i	nt	nt
CCC1Sc2ccc(S(=O)(=O)Nc3ccc(OC)cc3)cc2NC1=O (stereo unspecified)	nt	20	i	nt	i	i	i
Cc1ccc(/C=N/NC(=O)c2nnn(-c3nonc3N)c2-c2ccc3c(c2)OCO3)s1	nt	30	i	nt	i	i	i
